Shown are actives, neighbours in structure and some others; about 1.9% of the full set was active somewhere.
APP transl inh: inhibitors of APP translation via 5'UTR reporter, primary screen, APP 5'UTR luciferase, SH-SY5Y cells. SH-SY5Y APP 5'UTR-luciferase reporter, luminescence. inhibition, % at 2 µM. 0.82% of 190,000 active. AID 1285, 2008;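 active = inhibition above a set limit, derived from the sample mean plus 3 SD, cut at about 45% in these data; inconclusive = one replicate passes the limit while the other fails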
Jurkat NFkB inh: inhibitors of induced NF-kB luciferase reporter, primary screen, TCR NF-kB activation inhibitor project, cell-based, luminescence, uHTS. Jurkat, PMA/ionomycin-induced NF-kB luciferase reporter. inhibition, % at 4 µM. 0.53% of 330,000 active. AID 435003, 2010; in the data active = inhibition above about 50%
TAG inh: inhibitors of triacylglycerol accumulation, primary screen, cell-based, uHTS, fluorescence, H9c2 | 0.66% of 230,000 active | AID 651582, 2012 | H9c2 cells, Nile Red lipid (TAG) fluorescence; cells loaded with 200 µM oleic acid | inhibition, % at 12.5 µM;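 active = pattern-corrected inhibition of lipid staining of at least 50% with the nuclear-stain viability signal not falling by more than 50%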
aSyn 5UTR inh: MLPCN primary screen, SNCA 5' untranslated region; alpha-synuclein 5'UTR reporter, inhibitor activity; inhibition, % (tested at 7.5 µM); AID 1813, 2009; 0.82% of 300,000 active; in the data active = inhibition above about 60%; inconclusive = no clear call, values can overlap the other calls;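 also: H4 neuroglioblastoma cells stably carrying SNCA 5'UTR luciferase fusion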
Hep lipid drop: inhibitors of hepatocyte lipid droplet formation, primary screen, imaging, high-throughput imaging, BODIPY stain. AML12 mouse hepatocytes, oleate lipid droplets. inhibition, % at 6.5 µM. 0.4% of 240,000 active;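 active = lipid droplet intensity inhibited by at least 50%, with more than 500 cells counted; inconclusive = wells with under 300 cells, treated as cytotoxic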
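Assay system: AML12 mouse liver cells | Compound: 6.5 µM single-point dosing | Schedule: Overnight exposure | Technique: Fluorescence imaging, 20x objective, two fields per well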
697 NFkB inh: inhibitors of PMA/ionomycin-induced NF-kB reporter, 697 cells, primary screen, B-cell NF-kB inhibitor project, cell-based, luminescence, uHTS. 697 B-cell NF-kB luciferase reporter, 16 h. inhibition, % at 4 µM. AID 435022, 2010. 0.33% of 330,000 active; in the data active = inhibition above about 35%
Jurkat NFkB conf: PMA/ionomycin-induced NF-kB reporter inhibitors, Jurkat retest, confirmation, T-cell NF-kB inhibitor project, cell-based, luminescence, single concentration; AID 435020, 2010; 27% of 2,700 active; shares compounds with Jurkat NFkB inh; Jurkat NF-kB luciferase, 16 h; inhibition, % at 4 µM;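 active = inhibition reaching about 45% at 4 µM in either replicate, limit read from the data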
Large screens that a line does not name were inactive (follow-up assays come after a bar, where shown).

Cc1cc(C(=O)CSc2nnc(N)s2)c(C)n1Cc1cccs1	aSyn 5UTR inh 69 (no result: TAG inh) | Jurkat NFkB conf inactive
O=C(Cc1ccc(Cl)cc1)Nc1ccc(-c2cc3ccccc3oc2=O)c(Cl)c1	APP transl inh 86, Jurkat NFkB inh 59, aSyn 5UTR inh 96 (no result: TAG inh) | Jurkat NFkB conf inactive
CCC(=O)NC(c1cccs1)c1cc([N+](=O)[O-])c2cccnc2c1O (stereo unspecified)	none (no result: APP transl inh, TAG inh)
Cc1ccnc(NC(=O)Nc2ccc(Br)cc2Cl)c1	none | Jurkat NFkB conf inactive
COc1ccc(N/C(N)=N/c2nc(C)cc(C)n2)cc1	none (no result: APP transl inh, Jurkat NFkB inh, aSyn 5UTR inh, Hep lipid drop, 697 NFkB inh)
CC1CC(C)(C)CC2(C1)NC(=O)N(CC(=O)Nc1cc(C(F)(F)F)ccc1N1CCCCC1)C2=O (stereo unspecified)	none (no result: APP transl inh, Jurkat NFkB inh, aSyn 5UTR inh, Hep lipid drop, 697 NFkB inh)
O=[N+]([O-])c1ccccc1/C=C/c1ccc2ccccc2n1	none (no result: APP transl inh, Hep lipid drop) | Jurkat NFkB conf inactive
Cc1cc(C)nc(/N=C(\N)Nc2ccc(OCc3ccccc3)cc2)n1	Jurkat NFkB inh 51 | Jurkat NFkB conf inactive
Fc1ccccc1N=C1NN=C(c2ccccc2)CS1	none | Jurkat NFkB conf inactive
CCn1c2ccccc2c2cc(N)ccc21	none (no result: TAG inh, Hep lipid drop)
COC(=O)c1[nH]c2c(c1C)C(=O)CC(c1ccc(C)cc1)C2 (stereo unspecified)	none
COc1cccc(-c2nc(-c3ccc(Br)o3)no2)c1	none (no result: APP transl inh) | Jurkat NFkB conf inactive
CCOC(=O)c1ccc(-n2cc(C(=O)c3cccnc3)nn2)cc1	none (no result: APP transl inh, Jurkat NFkB inh, TAG inh, 697 NFkB inh)
Cc1cc(C)nc(/N=C(\N)Nc2ccc(OCCC(C)C)cc2)n1	Jurkat NFkB inh 61 (no result: APP transl inh, TAG inh) | Jurkat NFkB conf inactive
CCc1ccc(/C=N/NC(=O)c2cc(-c3ccccc3OC)nc3ccccc23)s1	none (no result: APP transl inh)
CC(=O)Nc1ccc(NC(=O)COc2cccc3c2OC(C)(C)C3)cc1	none
Cc1cccc(C)c1N1CCN(c2ccc3nnc(C(F)(F)F)n3n2)CC1	none
CCOC(=O)CSC1=C(C#N)C(c2ccc(C)o2)CC(=O)N1 (stereo unspecified)	APP transl inh 95, Jurkat NFkB inh 58, aSyn 5UTR inh 78, Hep lipid drop inconclusive | Jurkat NFkB conf inactive
Cc1ccc2nc(-c3ccc(SCC(=O)Nc4ccc5c(c4)OCCO5)nc3)[nH]c2c1	none (no result: TAG inh) | Jurkat NFkB conf inactive
CCc1nc(N2CCN(CC(=O)NCC3CCCO3)CC2)c(C#N)c2c1COC(C)(C)C2 (stereo unspecified)	none (no result: APP transl inh, TAG inh)
CCOc1cc(C#N)c(NC(=O)c2cccnc2)cc1OCC	APP transl inh 89, Jurkat NFkB inh 62 (no result: Hep lipid drop) | Jurkat NFkB conf 52
COc1cc(C(=O)NCC(=O)N/N=C(\C)Cc2ccccc2)cc(OC)c1OC	none (no result: APP transl inh, TAG inh)
O=C1OCCC1Sc1nnc(-c2ccccc2)o1 (stereo unspecified)	none (no result: Hep lipid drop)
COc1cc(/C=C(\C#N)C(=O)Nc2cccc(C(=O)O)c2)ccc1OCc1ccc(Cl)cc1	none (no result: APP transl inh, TAG inh, Hep lipid drop) | Jurkat NFkB conf inactive
COc1ccc(S(=O)(=O)NC(CC(C)C)C(=O)NC(C)c2cccs2)cc1 (stereo unspecified)	none (no result: APP transl inh, aSyn 5UTR inh, Hep lipid drop)
COc1ccc(C2=NN(C(C#N)c3ccc(OC)c(OC)c3)C(c3ccccc3)C2)cc1 (stereo unspecified)	none | Jurkat NFkB conf inactive
Nc1ccc(C(=O)N2CCCC2)cc1	none
CC(=O)n1cc(/C=N/NC(=O)c2sc(C)nc2C)c2ccccc21	none (no result: Hep lipid drop)
Cc1cc(-n2c(SCC(=O)NCCC3=CCCCC3)nc3n[nH]c(C)c3c2=N)ccc1Cl	none (no result: APP transl inh, TAG inh)
CCOC(=O)C(C)Oc1cccc2c(=O)n(CC(=O)NCc3ccco3)ccc12 (stereo unspecified)	APP transl inh 94, Jurkat NFkB inh 57, aSyn 5UTR inh 73, Hep lipid drop inconclusive | Jurkat NFkB conf inactive
COc1ccc(S(=O)(=O)Nc2cccc(-c3ccc4nncn4n3)c2)cc1F	APP transl inh 63, Jurkat NFkB inh 58 | Jurkat NFkB conf 50
CCOC(=O)c1ccccc1NS(=O)(=O)c1ccc(OCC)cc1	Jurkat NFkB inh 62 (no result: TAG inh) | Jurkat NFkB conf inactive
COCC(C)n1c(SCC(=O)N(C)C2CCS(=O)(=O)C2)nc2ccccc2c1=O (stereo unspecified)	none
CCOC(=O)C1CCN(CC(C)(C)NS(=O)(=O)c2ccccc2)CC1	none (no result: APP transl inh, TAG inh)
O=C(Cc1c(Sc2ccccc2)c2ccccc2n1Cc1ccccc1)NCCO	none
COc1cc(NC(=O)C2CC(=O)N(CCc3ccc(F)cc3)C2)cc(OC)c1OC (stereo unspecified)	none (no result: APP transl inh, TAG inh)
COc1ccccc1-c1nc(-c2ccc(Br)o2)no1	none (no result: Hep lipid drop) | Jurkat NFkB conf inactive
COc1cc(/C=N/O)ccc1OCc1ccc(Cl)cc1	none (no result: TAG inh) | Jurkat NFkB conf inactive
CSc1ccc(CN2CCN(C(=O)c3ccc([N+](=O)[O-])cc3)CC2)cc1	Jurkat NFkB inh 53 | Jurkat NFkB conf inactive
O=C(O)CSCCOc1ccc(OCCSCC(=O)O)cc1	none (no result: TAG inh)
O=C1[C@H]2[C@@H](/C=C/c3ccccc3)N3C(=O)CN(Cc4ccccn4)C(=O)[C@@]3(Cc3ccccc3)[C@H]2C(=O)N1c1ccccc1	none (no result: APP transl inh)
COc1ccccc1S(=O)(=O)N(C)C[C@H]1OCc2cn(nn2)CCCC(=O)N([C@@H](C)CO)C[C@@H]1C	none (no result: APP transl inh, Jurkat NFkB inh, aSyn 5UTR inh, Hep lipid drop, 697 NFkB inh)
Cc1ccc(-n2cc(C(=O)c3ccc(F)cc3)nn2)cc1Cl	none (no result: Hep lipid drop) | Jurkat NFkB conf inactive
COc1ccc2oc(C(=O)Nc3nc4ccccc4[nH]3)c(C)c2c1	none (no result: APP transl inh) | Jurkat NFkB conf inactive
O=C(Nc1cccnc1)c1cc2c(ccc3ccccc32)o1	none (no result: TAG inh) | Jurkat NFkB conf inactive
O=C(Nc1nc2ccccc2[nH]1)c1cc2ccccc2o1	none | Jurkat NFkB conf inactive
CCN(CC(=O)NCc1ccc(F)cc1)C(=O)/C=C/c1ccc(OC)cc1	none (no result: APP transl inh, TAG inh)
COc1ccc(CN2CCN(C(=O)c3c(-c4ccccc4)noc3C)CC2)cc1F	none (no result: APP transl inh, aSyn 5UTR inh, Hep lipid drop)
O=C(Nc1ccccc1C(=O)NCc1ccco1)c1ccccc1	none
O=[N+]([O-])c1ccc(Sc2ccc(Cl)c(Cl)c2)nc1	Jurkat NFkB inh 79 (no result: TAG inh, Hep lipid drop) | Jurkat NFkB conf inactive
CCOc1ccc2c(c1)sc(N)[n+]2Cc1cc(C)cc2cccnc12	APP transl inh 94, Jurkat NFkB inh 62 (no result: TAG inh) | Jurkat NFkB conf 51
Cc1cc(/C=N/n2cnnc2)c(C)n1-c1ccc(OCc2ccc(Cl)cc2)cc1	Jurkat NFkB inh 52 (no result: Hep lipid drop) | Jurkat NFkB conf inactive
O=C(c1ccc(Cn2ccc([N+](=O)[O-])n2)cc1)N1CCN(Cc2ccccc2)CC1	none (no result: APP transl inh)
CC1(C(=O)Nc2ccc3c(c2)OCO3)Cc2c(-c3ccc4c(c3)OCO4)ccnc2O1 (stereo unspecified)	none (no result: APP transl inh, Jurkat NFkB inh, aSyn 5UTR inh, Hep lipid drop, 697 NFkB inh)
O=C(Cc1ccc(Cl)cc1)Nc1ccc2oc(=O)ccc2c1	none (no result: APP transl inh)
Cc1cc(C)nc(/N=C(\N)Nc2cccc(OCc3ccccc3)c2)n1	Jurkat NFkB inh 70 (no result: APP transl inh) | Jurkat NFkB conf inactive
CCCCC#Cc1cncc(C(=O)N/N=C/c2cccc(OC)c2)c1	none (no result: APP transl inh, Hep lipid drop)
Cc1c(C(=O)N/N=C/c2ccc(Cl)cc2)[nH]c2ccc(Cl)cc12	APP transl inh 93, Jurkat NFkB inh 52 | Jurkat NFkB conf 51

Source: PubChem BioAssay
